Assay results gathered from unrelated publications.
Each line is one published result; the experiments were not run side by side.
Read-out: cell growth or viability

The GI50 of `Cc1n[nH]c2ccc3nc(-c4ccc(C(=O)NCCN(C)C)cc4F)c4c(c3c12)CCCC4` is reported as 95 nM (ML-2; 72 h).
With `CCCCCCCCCCCCCCCCCCOc1ccc(CC(=O)OCC[N+]2(C)CCCC2)cc1` the inhibition was 7.36% (NCI-H226; SRB; 10 µM).
`CN(C)CCNC(=O)c1ccc(-c2nc3ccc4[nH]ncc4c3c3c2CCCC3)cc1` gave a GI50 of 658 nM (U-937; 72 h).
The inhibition of `CCCCCCCCCCCCCCCCCCOc1ccccc1CC(=O)OCC[N+](C)(C)C` is reported as 71.3% (NCI-H226; SRB; 10 µM).
The inhibition of `Cc1nc(Nc2ncc(C(=O)Nc3c(C)cccc3Cl)s2)cc(N2CC[C@H](O)C2)n1` is reported as 8% (SU-DHL-8; ATP luminescence; 10 µM, 72 h).
`CN(C)CCNC(=O)c1ccc(-c2nc3ccc4[nH]ncc4c3c3c2CCCCC3)cc1` gave a GI50 of 1480 nM (U-937; 72 h).
`CCCCCCCCCCCCCCCCCCOc1ccccc1CC(=O)OCCC[N+](C)(C)C` gave an inhibition of 22% (NCI-H226; SRB; 10 µM).
With `COc1cccc2c1C(=O)c1c(O)c3c(c(O)c1C2=O)C[C@@](O)(C(=O)CO)C[C@@H]3O[C@H]1C[C@H](N)[C@H](O)[C@H](C)O1` the IC50 was 22.2 nM (U-937; 96 h).
`C=C[C@]1(C)C=C2CC[C@H]3C(C)(C)CCC[C@]3(C)[C@H]2CC1` has an IC50 of 108000 nM (HuCC-A1; MTT; 75 h).
`CCCCCCCCCCCCCCCCCCOc1ccccc1CC(=O)OCC[N+]1(C)CCOCC1` gave an inhibition of 50.2% (NCI-H226; SRB; 10 µM).
`CN(C)CCNC(=O)c1ccc(-c2nc3ccc4[nH]ncc4c3c3c2CCCC3)c(F)c1` gave a GI50 of 243 nM (ML-2; 72 h).
With `CCCCCCCCCCCCCCCCCCOc1cccc(CC(=O)OCC[N+]2(C)CCCC2)c1` the inhibition was 14.6% (NCI-H226; SRB; 10 µM).
`COc1ccc(Nc2ncnc3c2ncn3Cc2ccc(C(=O)NO)cc2)cc1` has an IC50 of 1230 nM (U-937; MTT; 72 h).
`CCCCCCCCCCCCCCCCCCOc1cccc(CC(=O)OCC[N+](C)(C)C)c1` gave an inhibition of 5.79% (NCI-H226; SRB; 10 µM).
The GI50 of `CN(C)CCNC(=O)c1ccc(-c2nc3ccc4[nH]ncc4c3c3c2CCCCC3)c(F)c1` is reported as 1160 nM (U-937; 72 h).
With `COc1cccc2c1C(=O)c1c(O)c3c(c(O)c1C2=O)C[C@@](O)(C(=O)CO)C[C@@H]3O[C@H]1C[C@H](N)[C@H](O)[C@H](C)O1` the IC50 was 861 nM (HuCC-A1; MTT).
The inhibition of `CCCCCCCCCCCCCCCCCCOc1cccc(CC(=O)OCC[N+]2(C)CCCCC2)c1` is reported as 10.8% (NCI-H226; SRB; 10 µM).
For `COc1cccc2c1C(=O)c1c(O)c3c(c(O)c1C2=O)C[C@@](O)(C(=O)CO)C[C@@H]3O[C@H]1C[C@H](N)[C@H](O)[C@H](C)O1`, the IC50 was 840 nM (HuCC-A1; MTT; 75 h).
For `O=C(NO)c1ccc(Cn2cnc3c(Nc4ccc(F)c(Cl)c4)ncnc32)cc1`, the IC50 was 2940 nM (U-937; MTT; 72 h).
With `CCc1nc(C(N)=O)c(Nc2ccc(N3CCC(N4CCN(C)CC4)CC3)c(OC)c2)nc1NC1CCOCC1` the GI50 was 902 nM (ML-2; 72 h).
`CCCCCCCCCCCCCCCCCCOc1ccc(CC(=O)OCCC[N+](C)(C)C)cc1` has an inhibition of 22.1% (NCI-H226; SRB; 10 µM).
`CN1CCC(NC2CCc3[nH]c4c(C(N)=O)ccc(-c5ccccc5Cl)c4c3C2)CC1` (stereo not shown) has an IC50 of 7.6 nM (U-937; 96 h).
`O=C(NO)c1ccc(Cn2cnc3c(Nc4ccc(Br)cc4F)ncnc32)cc1` gave an IC50 of 2160 nM (U-937; MTT; 72 h).
The IC50 of `CC(C)(C)c1cnc(CSc2cnc(NC(=O)C3CCN(C(=O)CCCCCCCN4Cc5cc6c(cc5C4)C(=O)N(C4CCC(=O)NC4=O)C6=O)CC3)s2)o1` (stereo not shown) is reported as 57 nM (NCI-H226; MTT).
`CC(C)(C)c1cc(NC(=O)Nc2ccc(-c3cn4c(n3)sc3cc(OCCN5CCOCC5)ccc34)cc2)no1` gave a GI50 of greater than 10000 nM (ML-2; 72 h).
For `C=C1C[C@@]23CC[C@H]4[C@@](C)(CCC[C@@]4(C)C(=O)O)[C@@H]2CC[C@@H]1C3`, the IC50 was 108000 nM (HuCC-A1; MTT; 75 h).
`Cc1n[nH]c2ccc3nc(-c4ccc(C(=O)NCCN(C)C)cc4)c4c(c3c12)CCCCC4` has a GI50 of 5920 nM (U-937; 72 h).
With `COc1ccc(Nc2ncnc3c2ncn3Cc2ccc(C(=O)Nc3ccccc3N)cc2)cc1` the IC50 was 22800 nM (U-937; MTT; 72 h).
